Screens: PubChem, several laboratories
In the library only some 2.3% were active in any assay of this set; here they are far more common.
Beta cell apopt: beta cell apoptosis inhibition; INS-1E cytokine-induced death, ATP luminescence, 48 h; percent of positive-control rescue, neutral wells zero; protection from apoptosis, % (no concentration beside the values); actives 0.8% (n = 300,000);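 active means Every replicate reaches about 75%, or at least half do and their mean reaches it too, limit read from the data; inconclusive means At least half of replicates reach the limit but their mean does not; inactive means Under half of replicates reach the limit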;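 further: higher means more ATP so stronger rescue from cytokine killing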
KLF5 inhibitor: suppresses KLF5 promoter-driven expression. DLD-1 KLF5 promoter-luciferase reporter, luminescence. inhibition, % at 5 µM. actives 0.23% (n = 290,000). AID 1700;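 active means inhibition above a per-plate limit of that plate's mean compound inhibition plus 3 SD, cut at about 60% in these data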;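 further: higher means less KLF5 promoter-driven luciferase light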
Bfl-1 A1 inh: inhibitors of the anti-apoptotic protein A1, read as caspase activation. MEF A1-2A-BIM cells, Caspase-Glo 3/7 luminescence, 3 h; percent of clofoctol response, vehicle zero. caspase activation, % (no concentration beside the values). actives 0.066% (n = 330,000). AID 2462;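 active means over half of replicate activation scores above 10%, or exactly half above 10 with the replicate mean above 10; inconclusive means replicate mean below 10 yet half the replicates above 10; inactive means over half of replicates below 10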
HIF act: HIF pathway transcriptional activation | U2OS HRE-luciferase reporter, luminescence; normalized: DMSO 0%, desferrioxamine 100% | activation, % at 7.5 µM (by protocol) | actives 0.32% (n = 300,000) | AID 1910;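 active means mean activation of at least 10% of the iron chelator positive control signal, with at least half of replicates also reaching 10%; inconclusive means mean and replicate majority disagree about reaching 10%; inactive means mean and most replicates under 10%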
T cruzi inh: blocks replication of Trypanosoma cruzi. T. cruzi beta-gal in NIH3T3, luminescence, 90 h. actives 1.4% (n = 300,000). inhibition, % (test concentration not listed);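 active means mean inhibition across valid replicates above about 55%, limit read from the data; inconclusive means mean below that limit but half or more replicates reach it; inactive means mean below it, under half of replicates reach it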;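 further: signal also drops with host cell toxicity which is not excluded here; higher percent means less beta-gal luminescence so fewer parasites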
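Material: NIH/3T3 host cells with β-galactosidase reporter T. cruzi; Input: 5,000 host fibroblasts per well; Medium: DMEM, 2% fetal bovine serum; Compound: 50 nL DMSO compound solution per well; Schedule: 3 h host attachment, then at least 90 h co-culture; Detection: luminescent β-galactosidase signal after 60 min lysis.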
A number is an active result.

CCCCC(=O)NC(c1ccccc1Cl)c1ccc2cccnc2c1O (centres undefined) was read as Beta cell apopt 105.6, KLF5 inhibitor 71.5, Bfl-1 A1 inh inactive, HIF act 128.1 and T cruzi inh inactive.
`COc1ccc2c(C(=O)NCc3ccc4c(c3)OCO4)c(-c3ccc(S(C)(=O)=O)cc3)sc2c1` gave Beta cell apopt inconclusive and Bfl-1 A1 inh inactive.
`COCCN(Cc1cn[nH]c1-c1ccc2cc(OC)ccc2c1)C(C)C` gave KLF5 inhibitor inactive, Bfl-1 A1 inh inactive, HIF act inactive and T cruzi inh 65.
For O=C(Nc1cccc(Cl)c1)C1COc2ccccc2O1 (centres undefined) the results were Beta cell apopt inactive, KLF5 inhibitor inactive, Bfl-1 A1 inh inactive, HIF act inactive and T cruzi inh inactive.
`O=C(C(Cl)Cl)N1c2ccccc2OCC1c1ccccc1` (centres undefined) gave Beta cell apopt 76, KLF5 inhibitor inactive, Bfl-1 A1 inh inactive, HIF act inactive and T cruzi inh inactive.
For CCC1CCCCN1S(=O)(=O)c1ccc(NC(=O)c2ccncc2)cc1 (centres undefined) the results were KLF5 inhibitor inactive, Bfl-1 A1 inh inactive, HIF act inactive and T cruzi inh inactive.
For CNC(=O)c1ccc(NC(=O)CC2SC(N3CCCC3)=NC2=O)cc1 (centres undefined) the results were Beta cell apopt inactive and Bfl-1 A1 inh inactive.
For COc1cc(OC)cc(C(=O)N[C@H](C(=O)Nc2c(C)n(C)n(-c3ccccc3)c2=O)C(C)C)c1 the results were Beta cell apopt inactive and Bfl-1 A1 inh inactive.
For CC1=C(C)/C(=N\OS(=O)(=O)c2ccc(C)cc2)C=CC1=O the results were Beta cell apopt 106.2, KLF5 inhibitor inactive and Bfl-1 A1 inh inactive.
CC(=O)c1cccc(NC(=O)c2ccccc2N(Cc2ccccc2)S(C)(=O)=O)c1 was read as Beta cell apopt inactive, KLF5 inhibitor inactive, Bfl-1 A1 inh inactive, HIF act inactive and T cruzi inh inactive.
O=C(/C=C/c1ccc(F)cc1)NC(=S)NNC(=O)c1cnccn1 was read as Beta cell apopt 70, KLF5 inhibitor inactive, Bfl-1 A1 inh inactive, HIF act inactive and T cruzi inh inconclusive.
Screening N/C(=N\OC(=O)c1cc([N+](=O)[O-])ccc1Cl)c1ccccn1 returned Beta cell apopt inactive, KLF5 inhibitor inactive, Bfl-1 A1 inh inactive, HIF act inactive and T cruzi inh inactive.
`Cc1nnc(SCC(=O)Nc2sc3c(c2C(N)=O)CCC(C)C3)[nH]c1=O` (centres undefined) gave Beta cell apopt inactive and Bfl-1 A1 inh inactive.
CC(C)(CNc1ccc(S(=O)(=O)C(F)(F)F)cc1[N+](=O)[O-])N1CCOCC1 was read as Beta cell apopt inactive, KLF5 inhibitor inactive, Bfl-1 A1 inh inactive, HIF act inactive and T cruzi inh 55.
Screening S=c1nc2c(n[nH]1)c1ccccc1n2CCc1ccccc1 returned Beta cell apopt inactive, KLF5 inhibitor inactive, Bfl-1 A1 inh inactive, HIF act inactive and T cruzi inh 66.
Screening CCN(CC)c1ccc(/C=N/NC(=O)c2ccoc2C)c(O)c1 returned Beta cell apopt 101, KLF5 inhibitor inactive, Bfl-1 A1 inh inactive, HIF act 64 and T cruzi inh 57.
CCC(=O)NC(c1cc(Cl)c2ccccc2c1O)C1CC1 (centres undefined) was read as Beta cell apopt inactive and Bfl-1 A1 inh inactive.
Cc1cc(C(=O)CSc2nc3ccccc3c(=O)n2C)c(C)n1Cc1ccc2c(c1)OCO2 was read as Beta cell apopt 99.4, KLF5 inhibitor inactive, Bfl-1 A1 inh inactive, HIF act inactive and T cruzi inh inactive.
Screening Cc1cc(F)ccc1S(=O)(=O)Nc1ccccc1C(=O)Nc1ccccc1-c1nc2ccccc2[nH]1 returned Beta cell apopt 116, KLF5 inhibitor inactive, Bfl-1 A1 inh inactive, HIF act inactive and T cruzi inh inactive.
`O=C(CN1CCSC1=O)N1CCN(S(=O)(=O)c2ccccc2)CC1` gave Beta cell apopt inactive and Bfl-1 A1 inh inactive.
`C/C(Cn1nnc([N+](=O)[O-])n1)=N\NC(=O)c1ccc(Cl)c(Cl)c1` gave Beta cell apopt inactive, KLF5 inhibitor inactive, Bfl-1 A1 inh inactive, HIF act inactive and T cruzi inh 65.8.
Screening Cc1ccnc(NC(=O)c2cc(S(=O)(=O)NCc3ccccc3)ccc2C)c1 returned Beta cell apopt inactive and Bfl-1 A1 inh inactive.
